In data set [1] the test system is PANC-1. As to the kind of experiment: Cytotoxicity against human PANC1 cells assessed as cell viability after 3 hrs by WST-8 cells. The class given is functional. A digest of the protocol:
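PANC-1 cells, 2 × 10⁴/well, grown 24 h in DMEM at 37 °C in 5% CO₂. Cells were PBS-washed and then exposed 24 h to serial dilutions in nutrient-deprived medium or in normal DMEM. After a PBS wash, WST-8 in DMEM was added for 3 h and A450 was read. Viability was taken against blank and control from the mean of three wells. PC50 is the concentration killing 50% of cells preferentially in NDM.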

For data set [2], the system named is CAPAN-1. As to the kind of experiment: Antitumor activity against human Capan1 cells injected into BALB/cAJcl-nu-nu mouse assessed as reduction in tumor weight at 50 ug for 6 days in a week upto 28th days treatment started on 15th day tumor injection. The class given is functional. A digest of the protocol: (§1)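 Female BALB/cAJcl-nu/nu mice, five weeks old, injected s.c. on the right back with 5 × 10⁶ CAPAN-1 cells in DMEM. At two weeks, mice with tumors around 5 mm were randomized to treatment or vehicle groups. Drug was given from a DMSO stock (10 mg/mL) diluted in saline, 0.2 mL i.p., 6 days/week for 4 weeks. Body weight and tumor size were taken weekly. Tumors were weighed wet at the end.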

The species named for data set [3] is Mus musculus. As to the kind of experiment: Toxicity in human Capan1 cells injected BALB/cAJcl-nu-nu mouse assessed as behavior at 50 ug for 6 days in a week upto 28th days treatment started on 15th day tumor injection. Conditions: capan-1, 144 h. The class given is organism-based. The procedure, abridged: as §1
For data set [4], the species on record is Mus musculus. As to the kind of experiment: Toxicity in human Capan1 cells injected BALB/cAJcl-nu-nu mouse assessed as body weight at 50 ug for 6 days in a week upto 28th days treatment started on 15th day tumor injection. It counts as organism-based. Conditions: capan-1, 144 h. A digest of the protocol:
as §1

Calls of active or inactive are those of the source. The calls are words filed in the database; no cut-off is given here.

As to `CCOc1ccc(C[C@H]2COC(=O)[C@@H]2Cc2ccc(O)c(OC)c2)cc1OCC`, the PC50 in data set [1] worked out at 4.85 µM. Regarding `CCOc1cc(C[C@H]2C(=O)OC[C@@H]2Cc2ccc(OCC)c(OC)c2)ccc1O`, the PC50 in data set [1] is 4.77 µM. Take `COc1ccc(C[C@H]2COC(=O)[C@@H]2Cc2ccc(O)c(OCCO)c2)cc1OC`: the PC50 in data set [1] was determined as 7.7 µM. As for `CCOc1cc(C[C@H]2C(=O)OC[C@@H]2Cc2ccc(OC)c(OCC)c2)ccc1O`, in data set [1], the PC50 came to 0.66 µM.

Turning to `COc1cc(C[C@H]2C(=O)OC[C@@H]2Cc2ccc(OC)c(OC)c2)ccc1O` [ARCTIGENIN], the PC50 in data set [1] turned out to be 0.8 µM. Further, the inhibition result in data set [2] was “Active”. Also, the Activity entry in data set [3] and in data set [4] was “Non-toxic” throughout. As to `CCCOc1cc(C[C@H]2C(=O)OC[C@@H]2Cc2ccc(OC)c(OC)c2)ccc1O`, the PC50 in data set [1] amounted to 3.74 µM. In the case of `CCOc1cc(C[C@H]2COC(=O)[C@@H]2Cc2ccc(O)c(OC)c2)ccc1OC`, in data set [1], the PC50 came out at 4.71 µM. On to `CCOc1cc(C[C@H]2C(=O)OC[C@@H]2Cc2ccc(OC)c(OC)c2)ccc1O`, for which the PC50 in data set [1] is 3.74 µM. With `CCCCOc1cc(C[C@H]2C(=O)OC[C@@H]2Cc2ccc(OC)c(OC)c2)ccc1O`, in data set [1], the PC50 came to 7.14 µM. `CCCOc1cc(C[C@H]2C(=O)OC[C@@H]2Cc2ccc(OC)c(OCCC)c2)ccc1O`: the PC50 in data set [1] came to 13.6 µM.

As to `CCCOc1cc(C[C@H]2C(=O)OC[C@@H]2Cc2ccc(OC)c(OCC)c2)ccc1O`, the PC50 in data set [1] was 3.54 µM. Regarding `CCOc1ccc(C[C@H]2COC(=O)[C@@H]2Cc2ccc(O)c(OC)c2)cc1OC`, in data set [1], the PC50 turned out to be 0.49 µM.

With `COc1ccc(C[C@H]2COC(=O)[C@@H]2Cc2ccc(O)c(OC(C)C)c2)cc1OC`, the PC50 in data set [1] was determined as 4.16 µM.

For the molecule `CCOc1cc(C[C@H]2C(=O)OC[C@@H]2Cc2ccc(OCC)c(OCC)c2)ccc1O`, the PC50 in data set [1] was determined as 0.78 µM. Also, the inhibition entry in data set [2] is “Active”. Besides, the Activity entry in data set [3] and in data set [4] was “Non-toxic” throughout. Take `CCCOc1cc(C[C@H]2C(=O)OC[C@@H]2Cc2ccc(OCC)c(OCCC)c2)ccc1O`: the PC50 in data set [1] came out at 28.6 µM. On the same count and under the same terms, as for `CCCCCCOc1cc(C[C@H]2C(=O)OC[C@@H]2Cc2ccc(OC)c(OC)c2)ccc1O`, the figure is 3.89 µM.
